Tests used:
[1] = system: chick embryo dorsal root ganglia (DRG); format: cell-based; conditions: for Inhibition of neurite outgrowth on fibronectin by CS peptide: Table IV, 1 mg/ml peptide, BSA background subtracted
[2] = system: chick embryo dorsal root ganglia (DRG); assay: Neurite outgrowth of explanted ganglia on substrate-adsorbed ligands; format: cell-based
Method in brief: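 Ligands in Dulbecco's PBS were adsorbed to wells (60 min, RT), then blocked with 10 mg/ml heat-denatured BSA (30 min, RT). For co-coating, the fragment went on first, then the CS-IgG conjugate, 60 min each. Lumbosacral DRG from 10-12-d chick embryos were cultured overnight at 37°C in Ham's F12 with 2 mM glutamine, antibiotics and 20 ng/ml 7S-NGF. After glutaraldehyde fixation, radius was read at four 90° positions with a calibrated eyepiece, 6-10 ganglia per point.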

chick embryo fibroblasts = assay: Adhesion and spreading of chick embryo fibroblasts on coated substrates; format: cell-based; conditions: control experiment
[3] = system: B16-F10 murine melanoma cells; conditions: melanoma cell system; cited from earlier work

Substance: FRRTTPPTTATPIRHRPRPYPPNVGEE [CS4]
- Further inhibition when coincubated with mAb 333 (300 μg/ml) ([1]; Fig. 6, 20 μg/ml fibronectin, CS4 1 mg/ml, compared with mAb 333 alone): no further inhibitory activity

Substance: Fibronectin
- Relative activity ([2]; Table I, relative to activity of fibronectin after subtraction of the background due to IgG): 100%
- Adhesion / spreading of chick embryo fibroblasts on substrate (chick embryo fibroblasts): adhere equally well

Substance: DELPQLVTLPHPNLHGPEILDVPST [CS1]
- Inhibition of neurite outgrowth on fibronectin by CS peptide ([1]; 20 μg/ml fibronectin): 32%
- Inhibition of fibronectin-mediated neurite extension ([1]; five independent experiments): 25-30%
- Activity relative to fibronectin on a molar basis, fold less active [3]: 2.5 fold

Substance: LPGTSGQQPSVGQQMIFEEHGFRR [CS3]
- Inhibition of neurite outgrowth on fibronectin by CS peptide ([1]; 20 μg/ml fibronectin): 11%

Substance: Nerve growth factor [reference compound]
- Effect on fibronectin-mediated neurite extension ([2]; control experiment, medium supplement 20 ng/ml): no detectable effect
